Screens as filed in PubChem BioAssay.
In the library only some 5.5% were active in any assay of this set; here they are far more common.
WT yeast gro inh = growth inhibition of WT strain, primary screen, mitochondrial fusion inhibitor project, WT and mutant strains, chemical genetic; mitochondrial fusion phenotypic screen; inhibition, % at 10 µM; 2.1% of 190,000 active; AID 1362, 2008; in the data active means inhibition above about 58%; tested in S. cerevisiae
KCC2 mod = KCC2 cotransporter modulators, thallium flux, primary screen, cell-based, HEK293 KCC2, FluoZin-2 fluorescence, MLSMR; B-score of Tl+ flux slope (higher = more flux/activation; lower = inhibition) at 10 µM; 2.2% of 190,000 active; KCC2 cells, thallium flux FluoZin-2 fluorescence; Solute carrier family 12 member 5 (Homo sapiens), Q9H2X9; AID 1456, 2008;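 active means thallium flux slope and its plate-corrected score both differing from the plate sample mean at a set confidence after two filtering rounds, in either direction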;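 further: slope of fluorescence scaled to starting intensity during 10 to 20 s after thallium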
Target sequence (Q9H2X9 whole entry, looked up): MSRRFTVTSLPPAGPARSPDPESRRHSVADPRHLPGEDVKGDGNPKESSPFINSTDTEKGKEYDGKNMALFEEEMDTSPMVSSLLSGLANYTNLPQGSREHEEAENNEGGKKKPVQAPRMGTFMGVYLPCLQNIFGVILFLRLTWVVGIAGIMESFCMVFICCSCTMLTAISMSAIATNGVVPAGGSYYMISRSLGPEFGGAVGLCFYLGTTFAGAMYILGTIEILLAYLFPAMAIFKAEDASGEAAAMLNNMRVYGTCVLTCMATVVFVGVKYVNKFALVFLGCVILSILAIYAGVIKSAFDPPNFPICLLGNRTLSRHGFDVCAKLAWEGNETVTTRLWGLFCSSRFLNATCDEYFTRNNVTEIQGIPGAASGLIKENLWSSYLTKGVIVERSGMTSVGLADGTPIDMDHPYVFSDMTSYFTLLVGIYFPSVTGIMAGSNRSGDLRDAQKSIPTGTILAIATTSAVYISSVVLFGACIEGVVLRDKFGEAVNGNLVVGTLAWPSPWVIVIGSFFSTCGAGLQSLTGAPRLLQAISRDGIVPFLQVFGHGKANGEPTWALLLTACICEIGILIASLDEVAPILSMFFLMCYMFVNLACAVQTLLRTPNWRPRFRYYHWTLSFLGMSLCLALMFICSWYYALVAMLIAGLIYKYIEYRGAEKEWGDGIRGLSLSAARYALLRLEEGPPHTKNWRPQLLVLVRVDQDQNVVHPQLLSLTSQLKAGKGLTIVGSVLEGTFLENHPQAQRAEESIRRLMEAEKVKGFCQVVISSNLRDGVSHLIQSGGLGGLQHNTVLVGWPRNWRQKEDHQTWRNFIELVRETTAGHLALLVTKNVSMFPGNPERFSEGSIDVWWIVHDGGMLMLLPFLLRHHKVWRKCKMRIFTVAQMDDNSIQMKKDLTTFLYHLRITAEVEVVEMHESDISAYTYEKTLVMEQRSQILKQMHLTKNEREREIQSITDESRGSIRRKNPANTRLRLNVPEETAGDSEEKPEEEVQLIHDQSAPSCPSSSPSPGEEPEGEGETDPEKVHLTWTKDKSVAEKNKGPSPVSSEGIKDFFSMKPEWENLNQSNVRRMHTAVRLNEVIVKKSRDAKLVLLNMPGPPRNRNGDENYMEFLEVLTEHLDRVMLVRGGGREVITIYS
Yeast growth inh = growth inhibitors of yeast BB579 in restrictive medium, primary screen, yeast lifespan-shortening project, S. cerevisiae | inhibition, % at 10 µM | 0.51% of 140,000 active | OD615, 48 h;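 active means inhibition above a set limit, 3 SD over the mean compound inhibition, cut at about 44% in these data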
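Assay system: S. cerevisiae DeaD strain BB579 yeast. Medium: CSMM-D restrictive synthetic medium containing dextrose (glucose). Times: 4 h cell preincubation, 48 h compound exposure, 30 °C humidified. Signal: OD615 turbidity measurement. Benchmarks: positive control amphotericin B 10 µg/mL.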
RAM network inh = inhibitors of the yeast RAM network, primary screen, dse1pr::URA3 reporter, 5-FOA selection; S. cerevisiae dse1pr::URA3 reporter, 5-FOA growth OD615, 2 d; analog-sensitive cbk1-as2 kinase mutant strain; inhibition, % at 50 µM; 1.8% of 190,000 active;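 active means inhibition above a set limit, 3 SD over mean compound inhibition, cut at about 8.4% in these data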;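 further: 0% = DMSO-only wells with no growth and 100% = 10 µM 1-NA-PP1 full growth; inhibition rescues growth on 5-FOA so higher OD means more RAM inhibition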
Yeast life ext = compounds extending yeast replicative lifespan, primary screen, S. cerevisiae, OD615; S. cerevisiae growth with nicotinamide; deaD strain in restrictive glucose medium; inhibition of the nicotinamide effect, % at 10 µM; 0.68% of 130,000 active;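 active means inhibition above a set limit, placed 3 SD over the median of all compounds, cut at about 26% in these data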;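 further: 0% = nicotinamide-treated wells and 100% = cells grown without nicotinamide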
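Buffer or medium: CSMM-D glucose medium, restrictive; test system: modified budding yeast, DeaD strain; compound: single dose 10 µM compound, 0.25% DMSO; schedule: culture preincubation 4 h, compound exposure 48 h, both 30 °C; detection: optical density (absorbance) at 615 nm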
KCC2 sec1 = KCC2 modulators in sodium-free buffer, confirmation, cell-based, HEK293 KCC2, thallium flux, secondary assay | normalised thallium flux (F/F0 slope) at 10 µM | shares compounds with KCC2 mod | AID 1713, 2009 | 15% of 3,700 active | FluoZin2 fluorescence; active compounds read high;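 active means thallium flux slope above the same plate's solvent-only control mean plus 3 SD; inconclusive means the two replicate wells disagree; inactive means no significant difference from solvent-only control wells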
KCC2 bumet counter = thallium flux persisting under bumetanide in KCC2 cells, confirmation, counter-screen for KCC2 modulator project, cell-based, HEK293 KCC2, FluoZin2, secondary assay 3; normalized thallium flux at 10 µM; 49% of 3,700 active; shares compounds with KCC2 mod; AID 1714, 2009; HEK293-KCC2 + bumetanide/ouabain; active compounds read high;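 active means thallium entry rate above the same plate's blocked-transporter control wells by more than 3 SD; inconclusive means the two repeat wells disagree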;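 further: raw slope of fluorescence over initial fluorescence between 10 and 20 s after thallium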
KCC2 secondary2 = KCC2 modulators without ouabain present, confirmation, cell-based, HEK293 KCC2, thallium flux, FluoZin2, secondary assay 2. shares compounds with KCC2 mod. thallium flux FluoZin2 fluorescence; actives lie on both sides; F/F0 rise rate, 10–20 s post-thallium. normalized thallium flux at 10 µM. 23% of 3,700 active. AID 1715, 2009;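 active means thallium flux slope more than 3 SD above or below the plate's solvent-only control mean, mostly below; inconclusive means the two repeat wells disagreed; inactive means no significant shift from solvent-only controls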;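 further: raw slope with 0.1% DMSO as baseline and bumetanide as block control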
HEK293 Tl flux = thallium flux modulation in parental HEK cells, confirmation, counter-screen for KCC2 modulator project, cell-based, counterscreen 1. HEK293 parental cells, thallium flux FluoZin2, ouabain; baseline-ratio fluorescence slope, 10–20 s after thallium. shares compounds with KCC2 mod. thallium flux rate (normalised fluorescence) at 10 µM. 46% of 3,700 active;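 active means thallium flux rate significantly above the same plate's solvent-only control wells, beyond their mean plus 3 SD; inconclusive means the two replicate wells gave conflicting results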
KCC2 retest ouab = KCC2 inhibitors and activators, ouabain retest, confirmation, HEK-KCC2 cells. shares compounds with KCC2 mod. HEK293-KCC2, thallium flux FluoZin2 fluorescence; bidirectional: low = inhibitor, high = activator. raw Tl+ flux slope (below DMSO = inhibition, above = activation) at 10 µM. 48% of 3,700 active;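 active means thallium flux slope beyond 3 SD from same-plate DMSO control mean in most replicates, usually higher, sometimes lower; inconclusive means repeat tests gave conflicting results; inactive means no significant difference from controls in most replicates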;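 further: slope of initial-normalized fluorescence between seconds 10 and 20 after thallium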
HEK293 Tl flux2 = native HEK Tl+ uptake effects, second counter-screen – HEK cells, counterscreen 2, counter-screen for KCC2 modulator project, confirmation; shares compounds with KCC2 mod; HEK293 parental, thallium flux FluoZin-2 fluorescence slope; thallium flux slope at 10 µM; 33% of 3,700 active; AID 1718, 2009;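 active means thallium flux slope above the same plate's solvent-control mean plus 3 SD in both duplicate wells; inconclusive means duplicate wells that disagreed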;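 further: run without ouabain in cells lacking the KCC2 cotransporter; slope of fluorescence scaled to its starting value between 10 and 20 s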
An asterisk follows results filed as active; u = inconclusive; x = no result shown.

SMILES | WT yeast gro inh | KCC2 mod | Yeast growth inh | RAM network inh | Yeast life ext | KCC2 sec1 | KCC2 bumet counter | KCC2 secondary2 | HEK293 Tl flux | KCC2 retest ouab | HEK293 Tl flux2
O=C(O)COn1c(-c2ccc(Cl)cc2)nc2ccc(Cl)cc21 | 8 | -0.57 | x | 5 | x | x | x | x | x | x | x
O=C(Nc1ccccc1)O/N=C/c1ccccc1Cl | -5 | -5.7* | 2 | -1 | -19 | 0.0076 | 0.0057 | 0.032 | 0.0072 | 0.02 | 0.011
O=C(Nc1nc2ccsc2c(=O)s1)c1ccc(F)cc1Cl | x | 1.3 | x | x | x | x | x | x | x | x | x
CN1CCN(NC(=O)c2cc(-c3cccc(Cl)c3)nc3ccccc23)CC1 | 6 | 0.49 | x | 1 | x | x | x | x | x | x | x
O=C(c1ccc(Cl)cc1)c1cnc2ccccn12 | -12 | -3.4* | -32 | 3 | -19 | 0.007 | 0.0046 | 0.03 | 0.008 | 0.018 | 0.01
Nc1ccc2c(c1)ncn2CCCn1cnc2cc(N)ccc21 | -3 | x | -20 | 1 | -7 | 0.0075 | 0.0046 | u | 0.0075 | 0.018 | 0.011
Cc1cccc(OCc2nnc(SCC(=O)c3cccs3)n2C)c1C | 38 | -4.5* | -16 | -1 | -10 | 0.0068 | 0.0042 | 0.024* | 0.0075 | 0.016* | 0.0096
CCN(Cc1ccncc1)Cc1nc(Cc2ccccc2Cl)no1 | 18 | -0.078 | x | 1 | x | x | x | x | x | x | x
O=C(Nc1ccccc1F)c1ccc(CSc2ccccc2)o1 | 40 | -5.1* | -45 | 3 | -8 | 0.0087 | 0.0058 | 0.025* | 0.006 | 0.013* | 0.0091
S=C(NCCCc1ccccc1)Nc1ccc(Cl)cc1 | 72* | -3.7* | 31 | 1 | -5 | 0.0071 | 0.0055 | 0.029 | 0.0073 | 0.032* | 0.0099
C/C(=N/NC(=O)CNC(=O)COc1ccccc1)c1ccco1 | -3 | 1.7 | -15 | 0 | -4 | x | x | x | x | x | x
CCOc1ccccc1NC(=O)CSc1nnnn1Cc1ccccc1 | 12 | -2.6* | -32 | 0 | -14 | 0.0073 | 0.004 | 0.028 | 0.0072 | u | 0.0094
O=C(c1ccccc1)c1ccc(OCCn2cnc3ccccc3c2=O)cc1 | 10 | 0.26 | -2 | 5 | -16 | x | x | x | x | x | x
O=C(COc1ccccc1)NC(=S)Nc1ccc2c3c(cccc13)CC2 | 27 | x | -24 | 2 | -2 | x | x | x | x | x | x
S=c1[nH]nc(-c2ccccn2)n1/N=C/c1ccccc1 | 0 | -0.5 | -17 | 0 | 2 | x | x | x | x | x | x
CCOc1ccc(C(=O)Nc2ccccc2-c2ccccc2)cc1Cl | 13 | 0.11 | 4 | 4 | 0 | x | x | x | x | x | x
CCN1C(=O)c2ccccc2S(=O)(=O)c2ccc(C(=O)NCc3cccnc3)cc21 | 5 | -1.1 | -23 | -1 | -13 | x | x | x | x | x | x
CC1CCCC(NC(=O)COC(=O)CCSc2ccccc2)C1C (stereo not drawn) | -9 | x | x | 2 | x | 0.0076 | 0.0059 | 0.034 | 0.0069 | 0.017* | 0.01
Cc1[nH]c(N=Nc2ccccc2)nc1N=Nc1ccccc1 | x | 76* | x | x | x | 0.04* | 0.14* | 0.059* | 0.096* | 0.098* | 0.027*
Cc1cccc(-c2noc(CCCC(=O)Nc3cccnc3)n2)c1 | -14 | -5.1* | -45 | 1 | -24 | 0.0069 | 0.0045 | 0.031 | 0.0083 | 0.019 | 0.011
COc1ccccc1C(c1nnnn1CCc1ccccc1)N1CCCCCC1 (stereo not drawn) | -2 | -2.3 | -14 | 1 | -4 | x | x | x | x | x | x
CCOC(=O)c1cc2c(nc1NC(=S)Nc1ccccc1)CC(C)(C)OC2 | -8 | -3 | -28 | 2 | -3 | x | x | x | x | x | x
O=C(NC(=S)Nc1cnc2ccccc2c1)c1ccccc1 | 23 | 21* | x | -1 | x | u | 0.041* | 0.033 | 0.012* | 0.022* | 0.015*
O=C1c2oc3ccccc3c(=O)c2C(c2cccc(F)c2)N1CCCO (stereo not drawn) | -20 | 6.7* | -12 | 6 | -20 | 0.0061 | u | 0.029 | u | 0.018 | 0.01
COc1ccc(C(=O)/C=C/c2cn(CC(O)CN3CCOCC3)c3ccccc23)cc1 (stereo not drawn) | 8 | 0.045 | -12 | -1 | -6 | x | x | x | x | x | x
SMILES | WT yeast gro inh | KCC2 mod | Yeast growth inh | RAM network inh | Yeast life ext | KCC2 sec1 | KCC2 bumet counter | KCC2 secondary2 | HEK293 Tl flux | KCC2 retest ouab | HEK293 Tl flux2
CC(C)c1ccc(NC(=O)c2cnn(-c3ccccc3)c2NC(=O)c2ccco2)cc1 | 7 | -3.7* | -34 | 6 | 2 | 0.0069 | u | 0.026* | 0.0073 | u | 0.011
COc1ccc(-c2nn(-c3ccccc3)cc2/C=C/C(=O)O)cc1[N+](=O)[O-] | x | -1.5 | x | x | x | x | x | x | x | x | x
O=C1CNC(=O)/C1=C/c1ccc(O)cc1 | 27 | 1.2 | -25 | 0 | -18 | x | x | x | x | x | x
CCOC(=O)c1ccccc1NC(=O)C1COc2ccccc2O1 (stereo not drawn) | 23 | -5.2* | -63 | 3 | -10 | 0.0094 | 0.0048 | 0.03 | 0.0066 | 0.024 | 0.0097
Cc1ccc(NC(=S)N/N=C2\CCCCC2C)cc1 (stereo not drawn) | 30 | 6.9* | x | 1 | x | 0.0059 | 0.032* | 0.039* | 0.02* | 0.033* | 0.022*
Nn1cnc2c(c1=O)C1(CCCCC1)Cc1ccccc1-2 | 2 | -0.85 | -39 | 4 | -1 | x | x | x | x | x | x
Cc1cc2c(cc1C)CSC(c1ccc3ccccc3c1O)SC2 | 27 | x | -4 | 4 | -10 | x | x | x | x | x | x
